Reference: ChEMBL document CHEMBL3351489, “Design, synthesis, and structure-activity relationships of a series of novel N-aryl-2-phenylcyclopropanecarboxamide that are potent and orally active orexin receptor antagonists” (Bioorg Med Chem, 2014)
≈ marks a conversion by molar mass, not a printed value. Calls of active or inactive are those of the source. The calls are words filed in the database; no cut-off is given here.

Tests used:
Orexin receptor type 2 = molecular target: T1, Orexin receptor type 2 (Homo sapiens, UniProt O43614); experiment: Displacement of [125I]-Orexin A from human OX2R expressed in CHO cells after 30 mins by topcount analysis; assay type: cell-based
T1 sequence (O43614 whole entry): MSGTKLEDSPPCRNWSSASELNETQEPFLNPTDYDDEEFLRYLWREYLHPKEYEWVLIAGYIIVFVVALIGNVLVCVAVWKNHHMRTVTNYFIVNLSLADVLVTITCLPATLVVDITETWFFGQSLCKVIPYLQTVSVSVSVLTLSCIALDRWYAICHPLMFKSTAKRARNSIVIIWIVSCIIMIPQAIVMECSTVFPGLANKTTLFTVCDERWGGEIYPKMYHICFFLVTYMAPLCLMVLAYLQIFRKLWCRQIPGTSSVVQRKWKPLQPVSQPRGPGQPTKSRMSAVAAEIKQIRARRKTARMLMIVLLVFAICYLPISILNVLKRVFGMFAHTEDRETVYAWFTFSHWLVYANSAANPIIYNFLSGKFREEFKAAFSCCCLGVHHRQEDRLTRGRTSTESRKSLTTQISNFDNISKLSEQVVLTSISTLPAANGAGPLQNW

[1] = molecular target: T2, Orexin/Hypocretin receptor type 1 (Homo sapiens, UniProt O43613); experiment: Displacement of [125I]-Orexin A from human OX1R expressed in CHO cells after 30 mins by topcount analysis; assay type: cell-based
T2 sequence (O43613 whole entry): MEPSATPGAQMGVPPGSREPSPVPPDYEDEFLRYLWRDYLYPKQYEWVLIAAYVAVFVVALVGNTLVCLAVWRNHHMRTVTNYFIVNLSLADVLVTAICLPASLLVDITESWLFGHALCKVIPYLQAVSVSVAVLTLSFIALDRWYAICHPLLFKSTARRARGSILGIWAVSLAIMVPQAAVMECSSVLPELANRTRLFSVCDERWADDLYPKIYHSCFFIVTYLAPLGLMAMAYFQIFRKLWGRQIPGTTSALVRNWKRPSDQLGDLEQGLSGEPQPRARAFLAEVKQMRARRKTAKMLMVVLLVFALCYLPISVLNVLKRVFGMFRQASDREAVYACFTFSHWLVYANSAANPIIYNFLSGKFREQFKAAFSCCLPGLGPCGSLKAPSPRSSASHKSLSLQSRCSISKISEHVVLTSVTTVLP
How it was run: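 Membranes from CHO cells expressing human OX1R, […] per well, in 25 mM HEPES pH 7.5 with MgCl2, CaCl2, 0.5% BSA, sodium azide, Tween 20; incubated with [125I]-orexin A 30 min at rt on scintillation plate, washed, counted. Nonspecific binding with excess unlabelled orexin A; % inhibition from DPM; mean of 3 wells, single measurement.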

[2] = Ratio of efflux ratio of permeability in pig LLC-MDR1 cells to efflux ratio of permeability in pig LLC-PK1 cells; assay type: ADME, cell-based, Sus scrofa
How it was run: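 LLC-PK1 and MDR1-transfected LLC-PK1 cells grown 5 days on porous inserts (5% CO2, 37 °C). Monolayers preincubated 2 h in HBSS with 10 mM HEPES; compound added apical or basal, 2 h at 37 °C. Receiver side sampled, quantified by LC/MS; Papp from permeated amount, time, initial concentration and membrane area.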

[3] = Aqueous solubility of the compound in PBS at pH 7.4 after 15 mins by HPLC method; assay type: physicochemical
[4] = Plasma concentration in C57BL/6N mouse at 100 mg/kg, po after 1 hr; assay type: ADME, organism-based; set-up: dose 100 mg/kg, route oral
How it was run: (§1)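 Male C57BL/6N mice given single oral 100 mg/kg (suspension in 0.5% methylcellulose, or saline/Cremophor EL/DMSO 85:10:5). At 1 or 3 h, CSF taken from cisterna magna under pentobarbital, then aortic blood for plasma. Samples protein-precipitated with methanol/acetonitrile plus propranolol internal standard; LC/MS/MS in positive MRM mode, 1/x²-weighted calibration; mean ± SEM.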

[5] = Plasma concentration in C57BL/6N mouse at 100 mg/kg, po after 3 hrs; assay type: ADME, organism-based; set-up: dose 100 mg/kg, route oral; how it was run: as §1
[6] = Drug uptake in CSF of C57BL/6N mouse at 100 mg/kg, po after 1 hr; assay type: ADME, organism-based, Cerebrospinal fluid; set-up: dose 100 mg/kg, route oral; conditions: read-out: Drug uptake; how it was run: as §1
[7] = Drug uptake in CSF of C57BL/6N mouse at 100 mg/kg, po after 3 hrs; assay type: ADME, organism-based, Cerebrospinal fluid; set-up: dose 100 mg/kg, route oral; conditions: read-out: Drug uptake; how it was run: as §1
Mus musculus [8] = experiment: Reduction in locomotor activity in ddY mouse model at 100 mg/kg, po after 1 hr; assay type: functional, organism-based; set-up: dose 100 mg/kg
How it was run: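 Male ddY mice kept on 12-h light/dark cycle; oral 10, 30 or 100 mg/kg (DMSO stock diluted twentyfold in 10% Cremophor EL/saline), n = 8 per dose, vehicle n = 16. Ambulation counted as infrared beam breaks in an open-field box over 1 h after dosing; mean ± SEM, one-way ANOVA with Dunnett versus vehicle.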

Mus musculus [9] = experiment: Induction of sleep in po dosed C57BL/6NCrlCrlj mouse assessed as reduction in wakefulness time up to 3 hrs by EEG/EMG analysis; assay type: functional, organism-based
How it was run: (§2)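 Mice with EEG/EMG recording dosed orally (30 or 100 mg/kg, vehicle 10% Cremophor EL, 5% DMSO in saline; n = 7) immediately before lights out. Signals sampled at 128 Hz, 50 Hz filtered; 10-s epochs auto-scored as wake, non-REM or REM, then checked by a blinded observer. Minutes summed hourly and over 3 h; one-way ANOVA with Dunnett versus vehicle.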

Mus musculus [10] = experiment: Induction of non-REM sleep in po dosed C57BL/6NCrlCrlj mouse up to 3 hrs by EEG/EMG analysis; assay type: functional, organism-based; how it was run: as §2
Mus musculus [11] = experiment: Induction of REM sleep in C57BL/6NCrlCrlj mouse at 30 to 100 mg/kg, po up to 3 hrs by EEG/EMG analysis; assay type: functional, organism-based; how it was run: as §2
Mus musculus [12] = experiment: Induction of sleep in C57BL/6NCrlCrlj mouse assessed as reduction in wakefulness time at 100 mg/kg up to 3 hrs by EEG/EMG analysis; assay type: functional, organism-based; set-up: dose 100 mg/kg
How it was run: (§3)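 Oral dosing immediately before lights out, vehicle 10% Cremophor EL, 5% DMSO in saline (n = 7 per group). EEG/EMG amplified, filtered (50 Hz line), sampled at 128 Hz. Recordings were scored automatically in 10-s epochs as wakefulness, non-REM or REM sleep and checked by a blinded observer. Minutes were summed over 3 h from dosing relative to vehicle, with one-way ANOVA and Dunnett test.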

Mus musculus [13] = experiment: Induction of non-REM sleep in C57BL/6NCrlCrlj mouse at 100 mg/kg up to 3 hrs by EEG/EMG analysis; assay type: functional, organism-based; set-up: dose 100 mg/kg; how it was run: as §3

Compound	Ki (Orexin receptor type 2) [nM]	Ki [1] [nM]	Ratio [2]	solubility at 0.25 h [3] [µM]	also measured
COc1ccc(OCC2(c3ccccc3)CC2C(=O)Nc2ccc(C#N)cn2)cc1OC (single isomer, unassigned; (-)) [listing 1 of 2 here]	5	106	1.1	15 (≈ 6.44 µg/mL)	concentration at 1 h [4]: 9900 nM; concentration at 3 h [5]: 3740 nM; concentration at 1 h [6]: 245 nM; concentration at 3 h [7]: 94 nM
COc1ccc(OC[C@@]2(c3ccccc3)C[C@H]2C(=O)N2CCCc3ccccc32)cc1OC	> 10000	> 10000			
COc1ccc([C@]2(COc3ccccc3)C[C@H]2C(=O)Nc2ccccn2)cc1OC	129	> 10000			
COc1ccc(OC[C@@]2(c3ccccc3)C[C@H]2C(=O)Nc2ccncc2)cc1OC	85	1420	4.9		
COc1ccc(OC[C@@]2(c3ccccc3)C[C@H]2C(=O)Nc2ccccc2)cc1OC	7.2	7.2	0.6	2 (≈ 0.807 µg/mL)	
COc1ccc(OC[C@@]2(c3ccccc3)C[C@H]2C(=O)Nc2ncc(C)s2)cc1OC	35	291	2.4	< 1	
COc1ccc(OC[C@@]2(c3ccccc3)C[C@H]2C(=O)Cc2ccccc2)cc1OC	> 10000	> 10000			
COCc1cc(OC[C@@]2(c3ccccc3)C[C@H]2C(=O)Nc2ccccn2)ccc1OC	384	747			
O=C(Nc1ccccn1)[C@@H]1C[C@@]1(COc1ccccc1)c1ccccc1	967	6840			
COc1ccc(OCC2(c3ccccc3)CC2C(=O)Nc2ccc(C#N)cn2)cc1OC (single isomer, unassigned; (-)) [listing 2 of 2 here]					Activity (Mus musculus [8]): Active; Activity (Mus musculus [9]): Dose-dependent effect; Activity (Mus musculus [10]): Dose-dependent effect; Activity (Mus musculus [11]): inactive
COc1ccc(OC[C@@]2(c3ccccc3)C[C@H]2C(=O)Nc2cc(C#N)ccn2)cc1OC	34	103	1	10 (≈ 4.29 µg/mL)	
COc1ccc(OC[C@@]2(c3ccccc3)C[C@H]2C(=O)NC2CCCCC2)cc1OC	7850	2990			
COc1ccc(OC[C@@]2(c3ccccc3)C[C@H]2C(=O)N(C)c2ccccc2)cc1OC	4680	7540			
COc1ccc(OC[C@@]2(c3ccccc3)C[C@H]2C(=O)c2ccccc2)cc1OC	8650	> 10000			
COc1ccc(OC[C@@]2(c3ccccc3)C[C@H]2CNc2ccccc2)cc1OC	4230	4160			
Cc1nc(C(=O)N2CCCC[C@H]2CNC(=O)c2cccc3occc23)c(-c2ccc(F)cc2)s1 [SB-649868]	8.5				
COc1ccc(OC[C@@]2(c3ccccc3)C[C@H]2C(=O)Nc2nc(C)cs2)cc1OC	14	832	1.5	11 (≈ 4.67 µg/mL)	
COc1ccc(OC[C@@]2(c3ccccc3)C[C@H]2C(=O)Nc2cc(C)on2)cc1OC	28	505		< 1	
COc1cccc(OC[C@@]2(c3ccccc3)C[C@H]2C(=O)Nc2ccccn2)c1	1330	> 10000			
COc1ccc(OCC2(c3ccccc3)CC2C(=O)Nc2ccc(C#N)cn2)cc1OC (single isomer, unassigned; (+))	> 2000	> 2000			
COc1ccc(OC[C@@]2(c3ccccc3)C[C@H]2C(=O)Nc2ccccn2)cc1OC	36	1070	0.9	32 (≈ 12.9 µg/mL)	
COCc1ccc(OC[C@@]2(c3ccccc3)C[C@H]2C(=O)Nc2ccccn2)cc1OC	3340	772			
COc1ccc(OC[C@@]2(c3ccccc3)C[C@H]2C(=O)Nc2cccnc2)cc1OC	51	206	3.4		
COc1ccc(OC[C@@]2(c3ccccc3)C[C@H]2C(=O)Nc2ccc(C#N)cn2)cc1OC (racemic)	14	123	1.1	22 (≈ 9.45 µg/mL)	
Cc1ccc(-c2nc3ccc(C)cn3c2CC(=O)N(C)C)cc1					Activity (Mus musculus [12]): Active; Activity (Mus musculus [13]): Active
COc1ccc(OC[C@@]2(c3ccccc3)C[C@H]2C(=O)Nc2ccccn2)cc1	588	5540			
